M5 ag – CHRM5 agonism in calcium assay; CHO-K1 hM5 cells, Fluo-8 calcium fluorescence; 0% DMSO wells, 100% maximal acetylcholine response; AID 624037; P08912; activation, % at 3 µM; actives 0.19% (n = 360,000);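 active means activation above the run's mean over test compounds plus 3 SD, cut at about 23% in these data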;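 further: signal is peak over basal fluorescence ratio across the kinetic read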
Target sequence (P08912 whole entry, looked up): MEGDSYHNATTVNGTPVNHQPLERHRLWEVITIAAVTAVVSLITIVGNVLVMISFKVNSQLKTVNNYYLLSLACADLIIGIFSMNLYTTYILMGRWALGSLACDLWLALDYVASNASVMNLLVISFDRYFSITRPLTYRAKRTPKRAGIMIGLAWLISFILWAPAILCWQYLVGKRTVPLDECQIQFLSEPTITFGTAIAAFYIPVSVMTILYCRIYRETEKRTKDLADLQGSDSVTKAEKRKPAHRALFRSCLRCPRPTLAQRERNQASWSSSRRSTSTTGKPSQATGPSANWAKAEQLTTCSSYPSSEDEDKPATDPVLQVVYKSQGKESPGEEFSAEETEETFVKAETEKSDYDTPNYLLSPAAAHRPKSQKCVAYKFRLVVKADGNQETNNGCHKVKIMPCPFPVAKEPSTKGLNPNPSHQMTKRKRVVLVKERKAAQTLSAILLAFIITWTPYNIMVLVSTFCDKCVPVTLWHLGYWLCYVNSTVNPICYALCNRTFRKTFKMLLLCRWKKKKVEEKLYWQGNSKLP
CHRM4 PAM – CHRM4 positive allosteric modulation; AID 624126; P08173; CHO-K1 hM4/Gqi5, Fluo-8 calcium fluorescence, ACh EC20; 0% = ACh EC20, 100% = maximal ACh; actives 0.4% (n = 360,000); activation, % at 3 µM;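 active means activation above its plate's cutoff, the mean activation of sample wells plus 3 SD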
M4 ag – agonists of human muscarinic M4 receptor (CHRM4); P08173; AID 624127; CHO-K1 hM4/Gqi5, Fluo-8 calcium fluorescence; vehicle 0%, full acetylcholine response 100%; actives 0.14% (n = 360,000); activation, % at 3 µM;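 active means activation above the run mean over all test wells plus 3 SD, cut at about 32% in these data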;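 further: peak over basal fluorescence ratio per well then scaled between controls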
M5 PAM – potentiates acetylcholine response at human M5 receptor; P08912; actives 0.3% (n = 360,000); activation, % at 3 µM; CHO-K1 hM5, Fluo-8 calcium, ACh EC20 PAM; 0% = ACh EC20, 100% = ACh EC100;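 active means activation above the run cutoff, the mean activation of all test compounds plus 3 SD, cut at about 18% in these data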
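System – CHO-K1 hM5 cells · Compound – 3 µM, single dose · Incubation – compound preincubation 140 s before EC20 acetylcholine addition · Technique – Fluo-8 calcium fluorescence · Measure – Max/basal fluorescence ratio as % of EC20–EC100 ACh window · Benchmarks – low control EC20 acetylcholine (0%), high control EC100 acetylcholine (100%) · Replication – singlicate, one well per test compound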
M4 antag – CHRM4 antagonism in calcium assay | CHO-hM4 cells, ACh EC80, Fluo-8 calcium fluorescence | inhibition, % at 3 µM | actives 0.73% (n = 360,000) | P08173 | AID 624125;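 active means inhibition above its plate's cutoff, the mean inhibition of sample wells plus 3 SD, cut at about 27% in these data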
M5 antag – blocks acetylcholine activation of human M5 receptor. P08912. CHO-hM5 cells, Fluo-8 calcium fluorescence, ACh EC80. inhibition, % at 3 µM. actives 0.59% (n = 360,000);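 active means inhibition above a per-plate cutoff, the mean of that plate's test compounds plus 3 SD, cut at about 27% in these data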
Numbers stand for hits; i = inactive; + = active, no number. Compounds with a hit are over-represented: about 1.8% of the library has one in this group of screens.

SMILES | M5 ag | CHRM4 PAM | M4 ag | M5 PAM | M4 antag | M5 antag
O=C(Nc1ccccc1)c1ccccc1OCC(O)CN1C(=O)c2ccccc2S1(=O)=O (configuration not stated) | i | i | i | i | 32 | i
CCn1c(=O)c(=O)[nH]c2cc(C(=O)Nc3ccc(S(=O)(=O)N4CCCC4)cc3)ccc21 | i | 31 | i | i | i | i
Cc1nn(-c2ccc(C(=O)O)cc2)c(N)c1-c1ccccc1 | i | i | i | i | i | i
CC(C)(CO)NS(=O)(=O)c1ccc2c(c1)C(=NO)c1cc(S(=O)(=O)NC(C)(C)CO)ccc1-2 | i | 21 | i | i | i | i
COc1cc(/C=C2\SC(=S)N(NS(=O)(=O)c3ccccc3)C2=O)ccc1O | i | i | i | i | i | i
Cc1c2c(nc3c(C(=O)NC4CC4)cnn13)CCCC2 | i | i | i | i | i | i
Cc1cc(C(=O)N2CCN(c3ccc([N+](=O)[O-])cc3)CC2)co1 | i | 41 | i | i | 33 | i
O=C(COc1ccc2ccc(=O)oc2c1)NCCN1CCOCC1 | i | i | i | i | i | i
O=C(NNC(=O)C1CCCC1)c1cc([N+](=O)[O-])cc([N+](=O)[O-])c1 | i | i | i | i | i | i
CCCC1C(=O)Nc2ccccc2N1C(=O)c1cccc(C)c1 (configuration not stated) | i | i | i | i | 45.0 | 29.1
O=C(NCC1CCN(Cc2ccccc2F)CC1)C1CCCN(c2ncnc3c2nc2n3CCCCC2)C1 (configuration not stated) | i | i | i | i | 52.1 | i
COc1ccc(/C=N/OCC(=O)Nc2ccc3c(c2)OCO3)c(OC)c1 | i | i | i | i | 38 | i
S=c1[nH]ncn1-c1ccccn1 | i | 24.6 | i | i | i | i
CC(=O)OCC(=O)[C@H]1CC[C@H]2[C@@H]3CCC4=CC(=O)CC[C@]4(C)[C@H]3CC[C@]12C | i | i | i | i | 57 | i
O=C(CCN1CCN(S(=O)(=O)c2ccc(Cl)cc2)CC1)Nc1ccc(F)cc1 | i | i | i | i | i | i
CCCCCn1c(CNC(=O)CC)nc2ccccc21 | 43 | i | i | i | i | i
O=C(CSCc1ccc(F)cc1)N1CCN(c2ccccc2)CC1 | i | 30 | i | i | i | i
CCCNC(=O)c1nnsc1S(=O)(=O)c1ccc(Cl)cc1 | i | i | i | i | 64.7 | i
Cc1cccc(NC(=O)c2nc[nH]c2C(=O)N2CCN(c3ccccc3)CC2)c1 | i | i | i | i | i | i
COc1ccc(CNC(C)C23CC4CC(CC(C4)C2)C3)c(OC)c1OC (configuration not stated) | i | i | i | i | i | i
COc1ccc(NS(=O)(=O)c2ccc(O)c(NC(=O)c3ccc(S(=O)(=O)N4CCCC4)cc3)c2)cc1 | i | i | i | i | i | i
CCCC(=O)Nc1ccc(OCC(O)CNC(C)C)c(C(C)=O)c1 (configuration not stated) | i | i | i | i | 99.9 | i
CCn1cnc2c1c(=O)[nH]c(=O)n2Cc1ccccc1 | i | i | i | i | i | i
O=C(N1CCCC1)C12CCC3CC(CC(C3)C1)C2 | i | i | i | 19 | i | i
CC(=O)c1cccc(NC(=O)C2(C)Cc3c(-c4cccc(C(F)(F)F)c4)ccnc3O2)c1 (configuration not stated) | i | i | i | i | i | i
SMILES | M5 ag | CHRM4 PAM | M4 ag | M5 PAM | M4 antag | M5 antag
COc1ccc(N2CCN(C(=S)Nc3ccccc3)CC2)cc1 | i | i | i | i | i | i
CCOc1ccc(NS(=O)(=O)c2ccc(NC(=S)NC(=O)C(C)C)cc2)cc1 | i | i | i | i | i | i
O=C(Nc1ccccc1Cl)c1cc(C2CCCCN2C(=O)c2ccccc2)on1 (configuration not stated) | i | i | i | i | i | i
CC(NC(=O)/C(C#N)=C/c1ccc(C(=O)O)cc1)c1ccccc1 (configuration not stated) | i | i | i | i | i | i
CCc1c(-c2ccccc2F)ncn1Cc1cccc(-c2ccccc2)c1 | i | i | i | i | i | i
COc1cccc(C2C(C(=O)c3cccs3)=C(O)C(=O)N2c2cc(C)on2)c1 (configuration not stated) | i | i | i | 26.3 | i | i
CCC(C)NC(=O)C1CCN(S(=O)(=O)c2cc([N+](=O)[O-])ccc2Cl)CC1 (configuration not stated) | i | i | i | i | i | i
c1ccc(Nc2nc(N3CCNCC3)nc(N3CCOCC3)n2)cc1 | i | i | i | i | i | i
Cc1nn(Cc2c(Cl)cccc2Cl)c(C)c1NC(=O)CCCn1nc(C)c([N+](=O)[O-])c1C | i | i | i | i | i | i
COC1=CC(=O)OC(c2ccc(C#N)cc2)C1 (configuration not stated) | i | i | i | i | i | i
Nc1ccn([C@@H]2O[C@H](CNC(=O)[C@@H](N)CSCc3ccccc3)[C@@H](O)[C@H]2O)c(=O)n1 | i | i | i | i | i | i
CC(Oc1ccc(Br)cc1)C(=O)Nc1ccc(S(=O)(=O)NC2=NCCCCC2)cc1 (configuration not stated) | 29 | i | 39 | i | i | i
O=C(c1cccc(Cl)c1)C1CCCN(C(=O)c2ccoc2)C1 (configuration not stated) | i | i | i | i | i | 39
CC(O)[C@@H](C(=O)N1CCNCC1)n1cc(CCCCN)nn1 (some centres not stated) | i | i | + | i | i | i
CCOC(=O)C1CCC(CNCc2ccccc2C)CC1 (configuration not stated) | i | i | i | i | 34 | i
CCCCCCCC/C=C\CCCCCCCC(=O)NCCc1ccc(O)c(O)c1 | i | i | i | 19.1 | i | i
CCN(CC)CCNC(=O)c1ccc(NC(=O)c2cccc(S(=O)(=O)N3CCCCCC3)c2)cc1 | i | i | i | i | 79 | 79
COc1ccc(CCC(=O)NNC(=O)Nc2ccccc2Cl)cc1 | i | i | i | i | i | i
CCCCCC(=O)N1C[C@H](O)[C@@H](n2cc(COC(=O)c3ccccc3)nn2)C[C@@H]1c1ccc(OC)cc1 | i | i | i | i | i | i
O=C(Nc1ccc(OC(F)(F)F)cc1)c1cccc(-n2cnnn2)c1 | i | i | i | i | i | i
Cc1cc(C)n(CC(=O)c2ccc(Br)cc2)c(=O)c1C#N | i | i | i | i | i | i
c1ccc(C2=NNC(c3ccco3)=Nc3ccccc32)cc1 | i | i | i | i | i | i
Cc1c(CCOC(=O)c2ccccc2)sc[n+]1CC(=O)c1ccc(Br)cc1 | i | i | i | i | 28 | 28
COc1cccc(NC(=O)Nc2cc(Cl)ccc2C)c1 | i | i | i | i | i | 32
Cc1ccc(C2CC(c3ccccc3)=NN2C(=S)Nc2ccccc2)o1 (configuration not stated) | i | i | i | i | 38.9 | i
O=C(COc1ccc(F)cc1Cl)Nc1cccc(S(=O)(=O)N2CCCC2)c1 | i | i | i | i | i | i
O=C(CCc1ccccc1)N1CCN(c2ccc([N+](=O)[O-])cc2)CC1 | i | 29 | i | i | i | i
